We go through eight compounds from ChEMBL document CHEMBL3232757, “Structure-activity relationships for withanolides as inducers of the cellular heat-shock response” (J Med Chem, 2014).

Structures are written as SMILES. Active and inactive are the calls of the source. The rule behind the calls is not given here.

For experiment [1], the system named is Mus musculus. Put plainly: Induction of heat shock activity in mouse assessed as upregulation of HSP72 protein level in spleen at 25 mg/kg, sc after 18 hrs by immunoblotting analysis. More on the design: dose 25 mg/kg. It counts as functional, organism-based. The essentials:
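Mice were randomly assigned. Dosing was by subcutaneous injection, 25 mg/kg, in hydroxypropyl β-cyclodextrin 30% w/v with DMSO 10% v/v; vehicle controls got an equal volume; five mice per group. Spleens were taken about 18 h later, snap-frozen, pulverized and lysed in nonionic detergent buffer. 15 μg protein/lane went to SDS-PAGE and immunoblotting for HSP72. Band intensity was normalized to β-actin. Variance versus vehicle was compared by F test.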

The subject of experiment [2] is Mus musculus. In words: Induction of heat shock activity in mouse assessed as upregulation of HSP72 protein level in spleen at 40 mg/kg, sc after 18 hrs by immunoblotting analysis relative to control. The arrangement: dose 40 mg/kg. It counts as functional, organism-based. The essentials:
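Mice given a single subcutaneous dose in cyclodextrin vehicle (hydroxypropyl β-cyclodextrin 30% w/v, DMSO 10% v/v). Controls received an equal volume of vehicle alone. Three mice per group at 40 mg/kg. Spleens harvested about 18 h after dosing, snap-frozen and lysed in nonionic detergent buffer. 15 μg protein/lane run on SDS-PAGE and immunoblotted for HSP72 and β-actin. HSP72 band intensity normalized to actin; Student's t test versus vehicle.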

For experiment [3], the target named is Heat shock 70 kDa protein 6 (Homo sapiens) (UniProt P17066). In words: Induction of […] (unknown origin)-mediated heat shock response expressed in human 293T cells coexpressing GFP assessed as heat shock index after overnight incubation by luciferase reporter gene assay relative to control. It counts as cell-based. The essentials: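 293T cells transduced with a lentiviral EGFP–firefly luciferase fusion under HSP70B′ promoter elements, enriched by heat shock (42 °C, 1 h) plus FACS, then reverse-sorted to remove constitutive expressers. Cells in DMEM/10% FBS were seeded at 20 000/well and given serial dilutions next day, quadruplicate wells, overnight. Read by Steady-Glo luminescence. Index = [Log2(treated/control)]/concentration (μM) at maximal response.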
Chain of Heat shock 70 kDa protein 6 (Homo sapiens) (P17066 whole entry, the tested form may be a part): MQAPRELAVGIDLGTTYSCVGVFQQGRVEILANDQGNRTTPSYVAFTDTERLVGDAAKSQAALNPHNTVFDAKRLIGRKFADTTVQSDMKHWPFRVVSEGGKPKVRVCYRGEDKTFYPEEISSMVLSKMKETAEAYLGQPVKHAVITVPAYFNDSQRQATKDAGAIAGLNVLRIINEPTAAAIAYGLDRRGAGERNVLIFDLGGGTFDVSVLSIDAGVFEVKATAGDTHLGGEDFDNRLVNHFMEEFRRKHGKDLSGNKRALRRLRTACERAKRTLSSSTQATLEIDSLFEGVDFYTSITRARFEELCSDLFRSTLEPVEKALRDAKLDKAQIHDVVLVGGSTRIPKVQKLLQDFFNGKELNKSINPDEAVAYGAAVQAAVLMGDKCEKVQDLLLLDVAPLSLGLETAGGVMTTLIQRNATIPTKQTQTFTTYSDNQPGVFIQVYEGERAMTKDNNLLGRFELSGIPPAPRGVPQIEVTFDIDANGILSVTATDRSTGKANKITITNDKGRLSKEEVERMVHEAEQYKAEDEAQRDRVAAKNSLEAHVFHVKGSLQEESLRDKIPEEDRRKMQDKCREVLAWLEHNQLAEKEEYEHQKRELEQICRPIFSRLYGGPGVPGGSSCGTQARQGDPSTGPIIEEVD

Experiment [4] in a line: Cytotoxicity against human NCI-H929 cells after 3 days by Alamar blue assay. It counts as functional, cell-based. The conditions noted are these: NCI-H929, 72 h.
A short description of experiment [5]: Cytotoxicity against human CHP100 cells assessed as inhibition of cell survival after 24 hrs by MTT assay. It counts as functional, cell-based. The conditions noted are these: CHP100, 24 h.
The species named for experiment [6] is Mus musculus. Put plainly: Induction of heat shock protein-mediated heat shock response in mouse 3T3-Y9-B12 cells assessed as heat shock index after 24 hrs by fluorescence assay relative to control. The format is cell-based. The essentials:
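Mouse 3T3-Y9-B12 heat-shock reporter cells seeded 20 000/well, left to adhere overnight, then exposed 24 h to compound at 1, 2, or 4 μM. After PBS wash, fluorescence read at excitation 485 nm and emission 530 nm. Heat-shock index calculated as [Log2(treated/control)]/concentration (μM).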

Experiment [7] is described as follows: Cytotoxicity against human CHP100 cells assessed as inhibition of cell survival at 4 uM after 24 hrs by MTT assay relative to control. It counts as functional. The conditions noted are these: CHP100, 24 h.

With `CC(=O)OCC1=C(C)C[C@H]([C@@H](C)[C@H]2CC[C@H]3[C@@H]4C[C@H]5O[C@]56[C@H](OC(C)=O)C=CC(=O)[C@]6(C)[C@H]4CC[C@]23C)OC1=O`, the outcome in experiment [1] and in experiment [2] was Active.

In the case of `CC1=C(CO)C(=O)O[C@@H]([C@@H](C)[C@H]2CC[C@H]3[C@@H]4C[C@H]5O[C@]56[C@@H](O)C=CC(=O)[C@]6(C)[C@H]4CC[C@]23C)C1` [WITHAFERIN A], the Activity entry in experiment [3] was “Dose-dependent effect”. Further, the fold change (FC) came to 1.35 in experiment [3] and 2.1 in experiment [6]. The outcome in experiment [1] was inactive. The IC50 in experiment [4] amounted to 250 nM; in experiment [5] it was 970 nM. In addition, the inhibition at 4 µM in experiment [7] was over 80%.

Regarding `CC(=O)O[C@H]1C=CC(=O)[C@]2(C)[C@H]3CC[C@]4(C)[C@@H]([C@H](C)[C@H]5CC(C)=C(CO)C(=O)O5)CC[C@H]4[C@@H]3C[C@H]3O[C@]132`, in experiment [3], the fold change (FC) came to 1.73. In addition, the IC50 in experiment [4] came out at 250 nM; in experiment [5] it was 780 nM. Besides, the inhibition at 4 µM in experiment [7] was over 80%.

With `CC1=C(CO)C(=O)O[C@@H]([C@@H](C)[C@H]2CC[C@H]3[C@@H]4C[C@H]5O[C@]56[C@@H](O)[C@H](n5ccc(=O)[nH]c5=O)CC(=O)[C@]6(C)[C@H]4CC[C@]23C)C1`, the fold change (FC) in experiment [3] is 0.59. Also, the IC50 is 540 nM in experiment [4] and 960 nM in experiment [5]. In addition, the inhibition at 4 µM in experiment [7] was over 80%.

Turning to `CC(=O)OCC1=C(C)C[C@H]([C@@H](C)[C@H]2CC[C@H]3[C@@H]4C[C@H]5O[C@]56[C@H](O)C=CC(=O)[C@]6(C)[C@H]4CC[C@]23C)OC1=O`, the Activity result in experiment [3] is “Dose-dependent effect”. Further, the fold change (FC) worked out at 3.69 in experiment [3] and 4.7 in experiment [6]. Besides, the IC50 in experiment [4] turned out to be 50 nM; in experiment [5], 220 nM. Besides, the inhibition at 4 µM in experiment [7] is over 80%.

Regarding `CC(=O)O[C@@H]1C=CC(=O)[C@]2(C)[C@H]3CC[C@]4(C)[C@@H]([C@H](C)[C@H]5CC(C)=C(CO)C(=O)O5)CC[C@H]4[C@@H]3C[C@H]3O[C@]132`, in experiment [3], the fold change (FC) amounted to 1.64. Also, the IC50 in experiment [4] is 250 nM; in experiment [5], 830 nM. Moreover, the inhibition at 4 µM in experiment [7] is over 80%.

Turning to `CC(=O)OCC1=C(C)C[C@H]([C@@H](C)[C@H]2CC[C@H]3[C@@H]4C[C@H]5O[C@]56[C@@H](O)[C@@H](OS(=O)(=O)O)CC(=O)[C@]6(C)[C@H]4CC[C@]23C)OC1=O`, the fold change (FC) in experiment [3] stood at 0.36. The IC50 in experiment [4] worked out at 1120 nM; in experiment [5] it was 730 nM. Further, in experiment [7], the inhibition at 4 µM was over 80%.

In the case of `CC(=O)OCC1=C(C)C[C@H]([C@@H](C)[C@H]2CC[C@H]3[C@@H]4C[C@H]5O[C@]56C(=O)C=CC(=O)[C@]6(C)[C@H]4CC[C@]23C)OC1=O`, the fold change (FC) in experiment [3] turned out to be 0.92. The values for the IC50 in experiment [4] and in experiment [5] were 460 nM and 390 nM, respectively. Moreover, the inhibition at 4 µM in experiment [7] was over 80%.
